Series [1] deals with DU145 cells. The series can be described thus: Apoptosis assay, Annexin V-FITC/Propidium Iodide flow cytometry. The format is cell-based. To be noted: 24 h. In short, it runs like this:
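DU145 cells in six-well plates were treated 24 h at 37 °C with vehicle, test compound (3, 10, 30 μM) or silibinin reference (30 μM). Cells were harvested, washed in ice-cold PBS, stained with an Annexin V-FITC apoptosis kit and analysed by flow cytometry. Data are mean ± SD of three individual experiments.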
(Flow cytometry measures light scatter and fluorescence of single cells or particles in a stream.)

The subject of series [2] is DU145 cells. The series is described as follows: Cell cycle assay, propidium iodide flow cytometry. To be noted: DU145, 24 h. The format is cell-based. Summed up: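 DU145 cells were treated 24 h after plating with increasing test compound concentrations (3, 10, 30 μM) or silibinin (30 μM), and harvested 24 h later. They were PBS-washed, fixed in ice-cold 70% ethanol for ≥24 h, rewashed in room-temperature PBS and stained with propidium iodide plus RNase-A (30 min, 37 °C). Flow cytometry followed. Data are mean ± SD of three experiments.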

For series [3] the following is noted: cited from earlier work.

“Also recorded” adds a separate entry of the source.

As for `COc1cc(C2Oc3cc(C4Oc5cc(O)cc(O)c5C(=O)C4OC(=O)CCC(=O)O[C@H]4O[C@@H](CO)C(O)[C@@H](O)[C@@H]4O)ccc3OC2CO)ccc1O` (stereo partly drawn) [Compound 15, 5,7-Dihydroxy-2-[3-(4-hydroxy-3-methoxyphenyl)-2-(hydroxymethyl)-2,3-dihydrobenzo[b][1,4]dioxin-6-yl]-4-oxochroman-3-yl [(2R,3S,4R,6S)-3,4,5-trihydroxy-6-(hydroxymethyl)tetrahydro-2H-pyran-2-yl] succinate], the “induction of apoptosis (in words)” value in series [1] (DU145, 3, 10 and 30 μM) was “induced apoptosis in DU145 cells; also recorded: markedly induced cell apoptosis in a dose-dependent manner”. Besides, the “ability to promote DU145 cell apoptosis relative to silibinin” value in series [1] (DU145, same concentration of 30 μM) is listed as “approximately 2 times”. In series [2], the “effect on cell cycle (in words)” value is listed as “arrested cell cycle at G2/M phase; also recorded: blocked the tumor cells in G2/M -phase progression”.
On to `COc1cc(C2Oc3cc([C@H]4Oc5cc(O)cc(O)c5C(=O)[C@@H]4O)ccc3OC2CO)ccc1O` (stereo partly shown) [Silibinin], for which the “Solubility in H2O” value in series [3] is given as “less than 0.4 mg/L”.

These data come from paper PMC10349574 (Drug Design, Development and Therapy, 2023).
